One compound from ChEMBL document CHEMBL1148220, “Antineoplastic agents. 529. Isolation and structure of nootkastatins 1 and 2 from the Alaskan yellow cedar Chamaecyparis nootkatensis” (2004) can be followed below.

Converted amounts (≈) assume the structure as drawn. The source made the active and inactive calls. The calls are words filed in the database; no cut-off is given here.

The subject of one assay is P388. In words: Cytotoxicity against mouse P388 cells. The format is functional. Conditions: read-out: ED50 (the source's name).
Another assay deals with Neisseria gonorrhoeae. In words: Antimicrobial activity against Neisseria gonorrhoeae ATCC 49226 at 64 ug/mL after 24 hrs by broth microdilution assay. The format is functional. Conditions: ATCC 49226, 24 h.
The test system of the next assay is MCF7. In words: Cytotoxicity against human MCF7 cells after 48 hrs by SRB assay. The format is functional. Conditions: MCF7, 48 h.
Assay [1] has as its system Stenotrophomonas maltophilia. In words: Antimicrobial activity against Stenotrophomonas maltophilia ATCC 13637 at 64 ug/mL after 24 hrs by broth microdilution assay. The format is functional, organism-based.
For another assay, the system named is Streptococcus pneumoniae. As to the kind of experiment: Antimicrobial activity against Streptococcus pneumoniae ATCC 6303 after 24 hrs by broth microdilution assay. The format is functional. The settings on record: ATCC 6303, 24 h. The gist of the method: (§1)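 Bacterial MICs were determined by NCCLS broth microdilution. Compounds were dissolved in a small volume of sterile DMSO and diluted in the appropriate medium just before testing. MIC was the lowest concentration giving no visible growth (optically clear). Assays were repeated on separate days.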

A further assay has as its system NCI-H460. As to the kind of experiment: Cytotoxicity against human NCI-H460 cells after 48 hrs by SRB assay. The format is functional. Conditions: NCI-H460, 48 h.
The subject of another assay is Staphylococcus aureus. As to the kind of experiment: Antimicrobial activity against Staphylococcus aureus ATCC 29213 after 24 hrs by broth microdilution assay. The settings on record: ATCC 29213, 24 h. The format is functional. In a few lines:
as §1

Another assay concerns Escherichia coli. In words: Antimicrobial activity against Escherichia coli ATCC 25922 at 64 ug/mL after 24 hrs by broth microdilution assay. The format is functional, organism-based.
The test system of the next assay is Cryptococcus neoformans. In words: Antimicrobial activity against Cryptococcus neoformans ATCC 90122 after 24 hrs by broth microdilution assay. The format is functional. The settings on record: ATCC 90112, 24 h, in the assay text read “ATCC 90112” for “ATCC 90122”. In a few lines:
(§2)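 Yeasts were tested by NCCLS broth microdilution. Compounds were dissolved in a small volume of sterile DMSO and diluted in the appropriate medium immediately before testing. MIC was the lowest concentration inhibiting all visible growth (optically clear). Assays were repeated on separate days.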

The test system of a further assay is Candida albicans. In words: Antimicrobial activity against Candida albicans ATCC 90028 after 48 hrs by broth microdilution assay. The format is functional. The settings on record: ATCC 90028, 48 h. The gist of the method: as §2
The test system of another assay is Enterococcus faecalis. As to the kind of experiment: Antimicrobial activity against Enterococcus faecalis ATCC 29212 after 24 hrs by broth microdilution assay. The format is functional. The settings on record: ATCC 29212, 24 h. In a few lines:
as §1

A further assay concerns DU-145. In words: Cytotoxicity against human DU145 cells after 48 hrs by SRB assay. The format is functional. The settings on record: DU-145, 48 h.
In a further assay the test system is Micrococcus luteus. In words: Antimicrobial activity against Micrococcus luteus Presque Isle 456 after 24 hrs by broth microdilution assay. The format is functional. In a few lines: as §1
A further assay has as its system BXPC-3. In words: Cytotoxicity against human BxPC3 cells after 48 hrs by SRB assay. The format is functional. Conditions: BXPC-3, 48 h.
The next assay concerns KM-20L2. In words: Cytotoxicity against human KM20L2 cells after 48 hrs by SRB assay. The format is functional. The settings on record: KM-20L2, 48 h.
The test system of the next assay is SF-268. In words: Cytotoxicity against human SF268 cells after 48 hrs by SRB assay. The format is functional. Conditions: SF-268, 48 h.
For the next assay, the system named is Enterobacter cloacae. In words: Antimicrobial activity against Enterobacter cloacae ATCC 13047 at 64 ug/mL after 24 hrs by broth microdilution assay. The format is functional, organism-based.

`CC(C)c1c(O)ccc2c1[C@H](O)C[C@H]1C(C)(C)CCC[C@]21C`: in the assay with P388, the EC50 came to 1.7 µg/mL (≈ 5.62 µM). Also, the MIC turned out to be 8 µg/mL (≈ 26.4 µM) in the assay with Neisseria gonorrhoeae; 16 µg/mL (≈ 52.9 µM) against Streptococcus pneumoniae; 16 µg/mL (≈ 52.9 µM) in the assay on Staphylococcus aureus; 16 µg/mL (≈ 52.9 µM) against Cryptococcus neoformans; 64 µg/mL (≈ 212 µM) with Candida albicans; 16 µg/mL (≈ 52.9 µM) in the assay with Enterococcus faecalis. Also, in the assay with Micrococcus luteus, the MIC came out at 8 µg/mL (≈ 26.4 µM). Further, the GI50 with MCF7 is 2.1 µg/mL (≈ 6.94 µM); with NCI-H460, 1.8 µg/mL (≈ 5.95 µM); with DU-145 it was 2.6 µg/mL (≈ 8.6 µM); in the assay on BXPC-3 it was 1.8 µg/mL (≈ 5.95 µM); in the assay with KM-20L2, 2.3 µg/mL (≈ 7.6 µM); with SF-268, 2.3 µg/mL (≈ 7.6 µM). Moreover, the result (in [1]; with Escherichia coli; in the assay with Enterobacter cloacae) was inactive.
